Structures are written as SMILES. “Also recorded” adds a separate entry of the source. Read-outs that look alike come from different tables or passages of the source.

The subject of one data set is NIH-3T3 cells. The data set can be described thus: MTT cytotoxicity assay in non-cancerous NIH-3T3 cells. The format is cell-based, mouse. The settings on record: for IC50: Mus musculus; for cytotoxic effect on non-cancerous NIH-3T3 cells (in words): NIH-3T3 mouse embryonic fibroblast, treatment up to 48 h. The essentials:
(§1)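 Cells (A549 or NIH-3T3) were seeded at 5 × 10^3 per well and grown 24 h at 37 °C, 5% CO2, then given increasing concentrations for 24 h and 48 h. DMSO/medium served as negative control and cisplatin as standard. MTT (5 mg mL−1 stock) was added for 4 h at 37 °C, formazan was dissolved in DMSO, and A595 was read. Triplicate means were used; IC50 came from dose–response inhibition curves.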

The subject of data set [1] is A549 cells. The data set can be described thus: MTT cytotoxicity assay against the A549 lung cancer cell line. The format is cell-based, human. The conditions noted are these: for cytotoxic activity compared with cisplatin: MTT. The procedure, abridged: as §1
Data set [2] relates to A549 cells. The data set can be described thus: AO/EB and Hoechst 33258 staining assay. Type of data set: cell-based, human. The conditions noted are these: A549 cells treated at respective IC50 concentration, 24 h and 48 h. The essentials: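 A549 cells were seeded at 5 × 10^4 per well and grown 24 h at 37 °C, 5% CO2, then exposed at the respective IC50 concentration for 24 h and 48 h, alongside untreated and cisplatin controls. Staining used either AO/EB solution (100 μg per mL each) or Hoechst 33258 solution (100 μg per mL). Cells were examined and counted by fluorescence microscopy within 20 min.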

Data set [3] has as its system A549 cells. Briefly: Intracellular ROS generation. Type of data set: cell-based, human. The settings on record: IC50 concentrations, DCFH-DA, 0-24 h. The procedure, abridged:
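Cells were seeded at 3.0 × 10^4 cells per mL in 24-well plates for 24 h, then dosed at 24 h IC50 concentrations with added 100 μM H2O2 solution. After 10 μM DCFH-DA solution was added, plates were held 10 min in the dark. DCF fluorescence (ex 488/em 510 nm) was read at 0, 2, 4, 6, 8, 12 and 24 h and expressed as fold change versus untreated control. Triplicates, mean ± SD.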

[4] abbreviates: NIH3T3, 24 h, read-out: IC50 at 24 h.
The mark [5] stands for this setting: NIH3T3, 48 h, read-out: IC50 at 48 h.

Broadly, the IC50 is the concentration needed to halve the response being measured. Regarding `Cc1cc(C)c(C2C3CCCN3C3(C(=O)Nc4ccccc43)C2C(=O)c2ccc(Br)cc2)c(C)c1` (stereo not drawn) [5d, 2′-(4-Bromobenzoyl)-1′-mesityl-1′,2′,5′,6′,7′,7a′-hexahydrospiro[indoline-3,3′-pyrrolizin]-2-one], the IC50 in the data set on NIH-3T3 cells (setting [4]) was greater than 100 µM; in the data set with NIH-3T3 cells (setting [5]) it was 42.9 ± 1.51 µM. Moreover, the “cytotoxic activity compared with cisplatin” value in the data set with A549 cells [1] is on record as “better activity than cisplatin”.
On to `N.N.[Cl][Pt][Cl]` [Cisplatin, cisplatin, reference compound], for which, in the data set on A549 cells [2], the “apoptosis induction (AO/EB and Hoechst staining)” value (“apoptosis induction” below) was “distinct changes as an indication of apoptosis and cell death”.
Regarding `Cc1cc(C)c(C2CN(C)C3(C(=O)Nc4ccccc43)C2C(=O)c2ccccc2)c(C)c1` (stereo not drawn) [4a, 3′-Benzoyl-4′-mesityl-1′-methylspiro[indoline-3,2′-pyrrolidin]-2-one], the “DCF fluorescent intensity compared with the untreated control group” value in the data set on A549 cells [3] is “Not much difference”. In addition, the IC50 was greater than 100 µM with NIH-3T3 cells (setting [4]) and 25.4 ± 3.74 µM in the data set with NIH-3T3 cells (setting [5]). Moreover, the “apoptosis induction” value in the data set with A549 cells [2] was “apoptosis-inducing capabilities”.
As to `Cc1cc(C)c(C2C3CCCN3C3(C(=O)Nc4ccccc43)C2C(=O)c2cccc(Cl)c2)c(C)c1` (stereo not drawn) [5f, 2′-(3-Chlorobenzoyl)-1′-mesityl-1′,2′,5′,6′,7′,7a′-hexahydrospiro[indoline-3,3′-pyrrolizin]-2-one], the “DCF fluorescent intensity compared with the untreated control group” value in the data set with A549 cells [3] is “Not much difference”. Moreover, the IC50 in the data set on NIH-3T3 cells (setting [4]) and in the data set on NIH-3T3 cells (setting [5]) was greater than 100 µM throughout. Also, the “cytotoxic effect on non-cancerous NIH-3T3 cells (in words)” value in the data set with NIH-3T3 cells is reported as “non-cytotoxic; also recorded: no cytotoxic effects”. For the same compound, the “fold higher activity at 48 h than at 24 h” value with A549 cells [1] (IC50 at 48 h vs 24 h) is given as roughly 13 fold. Also, the “apoptosis induction” value in the data set with A549 cells [2] was “higher number of early and late apoptotic cells; also recorded: apoptosis-inducing capabilities; also recorded: induces apoptosis”.
For `Cc1ccc(C(=O)C2C(c3c(C)cc(C)cc3C)C3CCCN3C23C(=O)Nc2ccccc23)cc1` (stereo not drawn) [5e, 1′-Mesityl-2′-(4-methylbenzoyl)-1′,2′,5′,6′,7′,7a′-hexahydrospiro[indoline-3,3′-pyrrolizin]-2-one], in the data set with A549 cells [3], the “DCF fluorescent intensity compared with the untreated control group” value was “Not much difference”. Also, the IC50 in the data set on NIH-3T3 cells (setting [4]) and in the data set on NIH-3T3 cells (setting [5]) was greater than 100 µM throughout. Further, the “cytotoxic effect on non-cancerous NIH-3T3 cells (in words)” value in the data set on NIH-3T3 cells is reported as “non-cytotoxic; also recorded: no cytotoxic effects”. In addition, in the data set on A549 cells [2], the “apoptosis induction” value is “higher number of early and late apoptotic cells; also recorded: apoptosis-inducing capabilities”.
Turning to `Cc1cccc(C(=O)C2C(c3c(C)cc(C)cc3C)CN(C)C23C(=O)Nc2ccccc23)c1` (stereo not drawn) [4g, 4′-Mesityl-1′-methyl-3′-(3-methylbenzoyl)spiro[indoline-3,2′-pyrrolidin]-2-one], the “DCF fluorescent intensity compared with the untreated control group” value with A549 cells [3] is listed as “Not much difference”. Further, the IC50 was greater than 100 µM in the data set with NIH-3T3 cells (setting [4]) and 75.3 ± 0.94 µM in the data set on NIH-3T3 cells (setting [5]).
For the compound `Cc1cc(C)c(C2C3CCCN3C3(C(=O)Nc4ccccc43)C2C(=O)c2ccccc2)c(C)c1` (stereo not drawn) [5a, 2′-Benzoyl-1′-mesityl-1′,2′,5′,6′,7′,7a′-hexahydrospiro[indoline-3,3′-pyrrolizin]-2-one], the IC50 is greater than 100 µM with NIH-3T3 cells (setting [4]) and 72 ± 4.45 µM with NIH-3T3 cells (setting [5]). For the same compound, the “cytotoxic activity compared with cisplatin” value with A549 cells [1] is recorded as “better activity than cisplatin”.
For the compound `Cc1cc(C)c(C2CN(C)C3(C(=O)Nc4ccccc43)C2C(=O)c2ccc(Cl)cc2)c(C)c1` (stereo not drawn) [4c, 3′-(4-Chlorobenzoyl)-4′-mesityl-1′-methylspiro[indoline-3,2′-pyrrolidin]-2-one], the IC50 with NIH-3T3 cells (setting [4]) and in the data set with NIH-3T3 cells (setting [5]) was greater than 100 µM each time. The “cytotoxic activity compared with cisplatin” value with A549 cells [1] is recorded as “better activity than cisplatin”.
As to `Cc1ccc(C(=O)C2C(c3c(C)cc(C)cc3C)CN(C)C23C(=O)Nc2ccccc23)cc1` (stereo not drawn) [4e, 4′-Mesityl-1′-methyl-3′-(4-methylbenzoyl)spiro[indoline-3,2′-pyrrolidin]-2-one], in the data set on A549 cells [3], the “DCF fluorescent intensity compared with the untreated control group” value is “Not much difference”. Also, the IC50 with NIH-3T3 cells (setting [4]) and in the data set with NIH-3T3 cells (setting [5]) was greater than 100 µM each time. Besides, the “cytotoxic activity compared with cisplatin” value in the data set with A549 cells [1] was “better activity than cisplatin”.
For `Cc1cc(C)c(C2CN(C)C3(C(=O)Nc4ccccc43)C2C(=O)c2ccc(F)cc2)c(C)c1` (stereo not drawn) [4b, 3′-(4-Fluorobenzoyl)-4′-mesityl-1′-methylspiro[indoline-3,2′-pyrrolidin]-2-one], the “DCF fluorescent intensity compared with the untreated control group” value in the data set with A549 cells [3] is given as “Not much difference”. In addition, the IC50 is greater than 100 µM with NIH-3T3 cells (setting [4]) and 32.8 ± 5.95 µM with NIH-3T3 cells (setting [5]).
`Cc1cc(C)c(C2CN(C)C3(C(=O)Nc4ccccc43)C2C(=O)c2cccc(Cl)c2)c(C)c1` (stereo not drawn) [4f, 3′-(3-Chlorobenzoyl)-4′-mesityl-1′-methylspiro[indoline-3,2′-pyrrolidin]-2-one]: the IC50 with NIH-3T3 cells (setting [4]) and in the data set with NIH-3T3 cells (setting [5]) was greater than 100 µM each time. Besides, the “reduction in cell viability” value in the data set on A549 cells [1] (at 24 and 48 h) is “No substantial reduction in cell viability”.
With `Cc1cc(C)c(C2C3CCCN3C3(C(=O)Nc4ccccc43)C2C(=O)c2ccc(Cl)cc2)c(C)c1` (stereo not drawn) [5c, 2′-(4-Chlorobenzoyl)-1′-mesityl-1′,2′,5′,6′,7′,7a′-hexahydrospiro[indoline-3,3′-pyrrolizin]-2-one], in the data set on A549 cells [3], the “DCF fluorescent intensity compared with the untreated control group” value was “Not much difference”. For the same compound, the IC50 is greater than 100 µM in the data set with NIH-3T3 cells (setting [4]) and 72.1 ± 0.95 µM with NIH-3T3 cells (setting [5]). The “cytotoxic activity compared with cisplatin” value in the data set on A549 cells [1] is reported as “better activity than cisplatin”.
As to `Cc1cc(C)c(C2C3CCCN3C3(C(=O)Nc4ccccc43)C2C(=O)c2ccc(F)cc2)c(C)c1` (stereo not drawn) [5b, 2′-(4-Fluorobenzoyl)-1′-mesityl-1′,2′,5′,6′,7′,7a′-hexahydrospiro[indoline-3,3′-pyrrolizin]-2-one], the values for the IC50 in the data set on NIH-3T3 cells (setting [4]) and with NIH-3T3 cells (setting [5]) were greater than 100 µM and 69.9 ± 1.3 µM, respectively. Further, the “cytotoxic activity compared with cisplatin” value in the data set with A549 cells [1] is “better activity than cisplatin”.
For `Cc1cccc(C(=O)C2C(c3c(C)cc(C)cc3C)C3CCCN3C23C(=O)Nc2ccccc23)c1` (stereo not drawn) [5g, 1′-Mesityl-2′-(3-methylbenzoyl)-1′,2′,5′,6′,7′,7a′-hexahydrospiro[indoline-3,3′-pyrrolizin]-2-one], in that order: greater than 100 µM, greater than 100 µM and “better activity than cisplatin”.
On to `Cc1cc(C)c(C2CN(C)C3(C(=O)Nc4ccccc43)C2C(=O)c2ccc(Br)cc2)c(C)c1` (stereo not drawn) [4d, 3′-(4-Bromobenzoyl)-4′-mesityl-1′-methylspiro[indoline-3,2′-pyrrolidin]-2-one], for which the IC50 with NIH-3T3 cells (setting [4]) and in the data set on NIH-3T3 cells (setting [5]) was greater than 100 µM in each case. Also, the “cytotoxic activity compared with cisplatin” value in the data set on A549 cells [1] is recorded as “better activity than cisplatin”.
